About 2,000 (83%) of roughly 2,400 compounds were called active.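 How the source made its calls: active means activation above a cutoff set at the run's mean compound activation plus 3 SD (cut at about 39% in these data); inactive means the rest.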 The set was probably picked from earlier hits. These entries were drawn from the full list.

Chain of Trace amine-associated receptor 1 (Homo sapiens) (Q96RJ0 whole entry, looked up): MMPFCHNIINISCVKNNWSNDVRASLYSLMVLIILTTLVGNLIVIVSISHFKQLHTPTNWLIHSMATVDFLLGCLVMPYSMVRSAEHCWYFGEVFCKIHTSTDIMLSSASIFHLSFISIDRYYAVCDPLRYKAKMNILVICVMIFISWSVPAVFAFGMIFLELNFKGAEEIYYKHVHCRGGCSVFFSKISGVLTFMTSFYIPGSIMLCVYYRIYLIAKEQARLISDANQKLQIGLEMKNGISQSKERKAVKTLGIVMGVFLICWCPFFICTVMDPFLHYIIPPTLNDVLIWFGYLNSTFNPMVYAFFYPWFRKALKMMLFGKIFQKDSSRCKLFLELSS

The experiment has as its target Trace amine-associated receptor 1 (Homo sapiens) (UniProt Q96RJ0). Briefly: activators of TAAR1 calcium signal, triplicate retest – Fluo-8 calcium fluorescence, CHO RD-HGA16 cells, confirmation (AID 651783).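 Further: promiscuous G-alpha-16 overexpression reroutes TAAR1 signalling from cAMP to calcium; peak fluorescence divided by basal pre-compound fluorescence per well; 0% = DMSO wells and 100% = phenethylamine at EC100.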 The following applies: CHO RD-HGA16 TAAR1, Fluo-8 calcium fluorescence; at 3 µM; hits give high values. In short, it runs like this:
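System: hTAAR1/Gα16 CHO (RD-HGA16) cell line | Compound: Single nominal final dose of 3 µM per compound | Schedule: Fluo-8 dye loading 75 min 37 °C, then 30 min room temperature | Technique: Fluo-8 calcium signal, kinetic fluorescence read | Read-out: % activation from max-to-basal fluorescence ratio, DMSO-to-PEA scaled | Replicates: Triplicate wells per compound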
For `CCCCC(=O)N/N=C/c1c(O)n(CC)c(=S)n(CC)c1=O`, the activation was 106% (active).

Regarding `NCC(O)c1ccc(O)cc1` (centres undefined), the activation was 88.3% (active).

Consider `CC(Cc1ccccc1)NC=O` (centres undefined), for which the activation is 82.1% (active).

In the case of `COc1ccc(Br)cc1CNCCc1cccc(Cl)c1`, the activation was 71% (active).

In the case of `Clc1ccc2nc3c(c(-c4ccccc4)c2c1)CNCC3`, the activation was 71% (active).

`CCC(=NCCc1ccccc1)c1c(O)n(C2CCCCC2)c(=O)[nH]c1=O`: the activation is 76.4% (active).

Regarding `O=C1NC(=O)N(Cc2ccco2)C(=O)/C1=C\c1ccc(-c2ccc(F)cc2)o1`, the activation is 52.5% (active).

Consider `Cc1cccc(N2C(=O)NC(=O)/C(=C\c3cnn(-c4ccccc4)c3)C2=O)c1`, for which the activation was 46.7% (active).

On to `c1ccc(CCNC2CCCCCC2)cc1`, for which the activation was 91.8% (active).
